Measurements reported in publication PMC3447631 (Chemistry & biology, 2012).
Entries after “also recorded” stand apart in the source; their conditions may differ.

Key:
HNF4α gene expression [1] = test: HNF4α mRNA expression in MIN6 cells; assay type: cell-based, murine; conditions: 5 hours
HNF4α = molecular target: T1, HNF4α (Homo sapiens, UniProt P41235); test: DARTS assay in HepG2 cells; assay type: binding; conditions: HepG2, 20μM, 24hr, subtilisin
T1 sequence (P41235 1-474): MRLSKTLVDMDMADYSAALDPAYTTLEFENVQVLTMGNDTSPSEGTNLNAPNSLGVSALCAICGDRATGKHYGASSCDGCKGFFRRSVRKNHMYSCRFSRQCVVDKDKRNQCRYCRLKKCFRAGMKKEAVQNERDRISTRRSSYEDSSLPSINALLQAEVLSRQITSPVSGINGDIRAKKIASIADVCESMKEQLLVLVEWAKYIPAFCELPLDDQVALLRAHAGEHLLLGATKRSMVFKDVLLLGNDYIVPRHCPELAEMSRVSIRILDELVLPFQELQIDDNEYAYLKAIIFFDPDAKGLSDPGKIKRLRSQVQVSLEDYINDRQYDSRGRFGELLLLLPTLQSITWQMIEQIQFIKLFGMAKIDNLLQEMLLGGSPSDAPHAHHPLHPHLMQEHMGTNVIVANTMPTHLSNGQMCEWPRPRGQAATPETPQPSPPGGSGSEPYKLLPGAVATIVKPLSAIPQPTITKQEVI
Method in brief: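 DARTS: HepG2 cells were treated with DMSO or test compound at 20μM for 24hr. Read-out is the ligand-induced change in HNF4α sensitivity to proteolysis.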

PPARγ = assay type: cell-based; conditions: PPRE-Luc, HeLa
Method in brief: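 HeLa cells were co-transfected with a PPRE-Luc reporter, with or without a PPARγ expression vector, then treated with test compound. Read-out was luciferase activity; mean ± SE, n=3.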

L-type calcium channel = test: Ricerca hit profiling panel: L-type calcium channel; assay type: binding; conditions: Ricerca panel of 41 receptors/enzymes
CYP (2C19) = CYP (2C19) (Homo sapiens, UniProt P33261); test: Ricerca hit profiling panel: CYP 2C19; assay type: biochemical; conditions: Ricerca panel of 41 receptors/enzymes
[2] = test system: panel of 60 human tumor cell lines; test: NCI DTP panel of 60 human tumor cell lines; assay type: cell-based; conditions: NCI/NIH DTP screen
Solubility = assay type: physicochemical; conditions: limits deliverable dose in vivo
liver = test: Hepatic steatosis in mice; assay type: in vivo; conditions: 10 and 30 mg/kg IP, dose-dependent
tumor cell lines = test: Toxicity to tumor cell lines versus cultured primary cells in vitro; assay type: cell-based
[3] = test system: endogenous insulin promoter; test: Endogenous insulin mRNA; assay type: cell-based, human; conditions: T6PNE cells
Method in brief: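 Q-PCR of endogenous insulin mRNA in T6PNE cells after 48 h exposure to test compound across a concentration series. For fatty acids, cells got 1μM tamoxifen plus fatty acid or DMSO vehicle for 48 hours before RNA harvest. Insulin mRNA was normalized to GAPDH or 18S rRNA; mean ± SE, n=3.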

[4] = Tolerability and VetScan liver panel blood chemistry in mice; assay type: in vivo
Method in brief: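 NONcNZO10/LtJ or ICR mice received vehicle (DMSO) or test compound IP once daily for 5 days. Normal-mouse groups were DMSO, 30 mg/kg/day and 10 mg/kg/day (n=4 each). Blood was drawn before sacrifice and run on a VetScan analyzer for ALP, ALT, GGT (IU/L), bile acids (μmol/L), total bilirubin, BUN, cholesterol (mg/dL) and albumin (g/dL).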

T6PNE cells = test: Acylcarnitine analysis by GC/MS of T6PNE cell extracts; assay type: cell-based, human
Hep3B cells = test: Hep3B-Luc orthotopic xenograft in liver of nude mice; assay type: in vivo; conditions: 30 mg/kg IP daily or every other day
Method in brief: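 Orthotopic model: luciferase-expressing Hep3B cells were injected into the liver parenchyma of nude mice. Once tumour was established (luciferase counts doubled on 3 consecutive bioluminescent reads), mice received test compound 30 mg/kg IP daily or every other day as tolerated, or DMSO vehicle. Tumour and normal liver were harvested after 20–57 days for Oil Red O, cleaved caspase-3 immunostaining and TUNEL.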

[5] = test system: primary murine hepatocytes; test: Primary murine hepatocytes in vitro; assay type: cell-based
Method in brief: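 Primary murine hepatocytes were exposed to DMSO or test compound (5μM) for 3 days, then fixed and stained with Oil Red O.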

HNF4α DNA binding = molecular target: T2, HNF4α DNA binding (Homo sapiens, UniProt P41235); test: HNF4α DNA binding, HNF TransAM ELISA on HepG2 nuclear extracts; assay type: cell-based; conditions: HepG2 incubated overnight with compound
T2 sequence (P41235 1-474): T1 sequence (P41235 1-474)
Method in brief: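 HepG2 cells were incubated overnight with test compound. Nuclear protein extracts (5μg) were added to wells bearing an oligonucleotide with an HNF4α binding site. Bound HNF4α was detected with an anti-HNF4α antibody (ELISA). Mean ± SD, n=3 biological replicates; Student's t-test.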

HNF4α protein = HNF4α protein and Ki67 in mouse tissues after IP injection; assay type: in vivo; conditions: mice
p57Kip2 expression = test: Kip2 mRNA in T6PNE cells; assay type: cell-based, human
Method in brief: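 Kip2 mRNA in T6PNE cells measured by Q-PCR, normalized to 18s rRNA. Treated and DMSO vehicle cells were compared by Student's t-test.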

[6] = Hepatic microsomal stability; assay type: in vitro ADME; conditions: 60-minute incubation in vitro
HNF4α gene expression [7] = test: HNF4α mRNA expression in HepG2 cells; assay type: cell-based; conditions: 48 hours
Method in brief: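 HNF4α mRNA in treated HepG2 cells measured by Q-PCR and normalized to 18S rRNA. Differences in expression assessed by Student's t-test.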

Hep3B-Luc cells = test: Hep3B-Luc cytotoxicity; assay type: cell-based, human
Method in brief: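 Hep3B cells engineered to express luciferase from a CMV promoter, tested alongside primary hepatocytes. Viability was read as bioluminescence at 24, 48 and 72 hours after treatment. Cell division was followed by BrdU uptake, with Oil Red O fat staining.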

[8] = test system: HNF4α-responsive OTC promoter; test: OTC promoter-luciferase reporter co-transfected with full length human HNF4α; assay type: cell-based; conditions: 1μM, 48 hours
[9] = In vivo PK studies in mice; conditions: mouse, plasma

CYP (2C19), sequence (P33261 whole entry): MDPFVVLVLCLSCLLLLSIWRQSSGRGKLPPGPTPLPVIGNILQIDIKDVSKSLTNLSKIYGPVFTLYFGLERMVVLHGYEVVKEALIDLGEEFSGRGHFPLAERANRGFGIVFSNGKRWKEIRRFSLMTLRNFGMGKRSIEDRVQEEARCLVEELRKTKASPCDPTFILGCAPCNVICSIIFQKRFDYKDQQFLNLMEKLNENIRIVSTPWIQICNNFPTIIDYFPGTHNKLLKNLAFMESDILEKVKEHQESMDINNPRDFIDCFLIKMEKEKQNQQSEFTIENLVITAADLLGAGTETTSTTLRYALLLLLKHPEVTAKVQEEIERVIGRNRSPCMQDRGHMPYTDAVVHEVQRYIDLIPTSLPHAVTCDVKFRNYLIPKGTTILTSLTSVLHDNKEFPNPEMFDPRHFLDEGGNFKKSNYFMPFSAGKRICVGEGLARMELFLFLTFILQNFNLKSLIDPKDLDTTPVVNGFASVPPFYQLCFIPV

Cc1ccc([N+](=O)[O-])cc1S(=O)(=O)n1c(C)nc2ccccc21 [BI6015, 2-Methyl-1-(2-methyl-5-nitrophenylsulfonyl)-1H-benzo[d]imidazole]
effect on HNF4α expression in MIN6 (HNF4α gene expression [1]): strongly repressed
effect on HNF4α protease sensitivity (DARTS) (HNF4α): induced altered HNF4α protease sensitivity
activity as PPARγ agonist (PPARγ): lacked activity as a PPARγ agonist; also recorded: not to be a PPARγ agonist
cross reactivity with L-type calcium channel (L-type calcium channel): significant cross reactivity
cross reactivity with CYP 2C19 (CYP (2C19)): significant cross reactivity
effect on panel of 60 human tumor cell lines [2]: Slowed growth and/or toxicity
solubility (Solubility): limited solubility
hepatic steatosis in vivo (liver): marked fat accumulation (steatosis)
toxicity to tumor cell lines in vitro (tumor cell lines): toxic
effect on endogenous insulin expression / insulin promoter activity [3]: potently inhibited
reduction of endogenous insulin gene expression [3]: 50 fold
tolerability ([4]; IP once per day for 5 days, 30 mg/kg): well tolerated
blood chemistries, including ALT ([4]; VetScan Liver Panel): unaffected
acetylcarnitine (T6PNE cells): concurrent increase
longer chain acylcarnitines (C18, C18:1, C16, C14) (T6PNE cells): decreased levels
apoptosis (TUNEL, cleaved caspase-3) in the normal liver (Hep3B cells): but not in the normal liver
apoptosis (TUNEL, cleaved caspase-3) within the tumor (Hep3B cells): high levels of apoptotic cells
tumor luciferase counts (Hep3B cells): some treated animals exhibited decreased luciferase counts, this did not occur in all animals
Oil Red O staining in normal liver and tumor (Hep3B cells; 20–57 days): marked induction
toxicity in primary hepatocytes in vitro [5]: Toxicity was not observed
steatosis in primary mouse hepatocytes in vitro ([5]; 5μM, 3 days, Oil Red O): induced steatosis
effect on HNF4α DNA binding (HNF4α DNA binding): potently repressed
HNF4α expression in the intestine or kidney (HNF4α protein; IP): does not change
HNF4α protein in the liver (HNF4α protein; IP): loss of HNF4α protein
number of cells expressing Ki67 in liver, intestine or kidney (HNF4α protein; versus vehicle): no difference
effect on Kip2 expression (p57Kip2 expression): reduced
hepatic microsomal stability, compound remained [6]: 22%
effect on HNF4α expression in HepG2 (HNF4α gene expression [7]): strongly repressed
BrdU incorporation in Hep3B-Luc cells (Hep3B-Luc cells; after 48 hours of treatment): decreased
toxicity to Hep3B cells (Hep3B-Luc cells; bioluminescence, 24, 48 and 72 hours): markedly toxic
OTC promoter-driven luciferase expression in CV-1 cells [8]: inhibited
OTC promoter-driven luciferase expression in HepG2 cells [8]: inhibited
AUC ([9]; ip, 30 mg/kg): 0.0267 µg·h/mL
half-life ([9]; other: oral gavage or intraperitoneal (IP) injection): ~1.5 h
